Measured values of several laboratories.
Adora2a: Adenosine receptor A2a (Adora2a, Rattus norvegicus, UniProt P30543)
AGTR2: Type-2 angiotensin II receptor (AGTR2, Homo sapiens, UniProt P50052)

| Structure (SMILES) | target | test | system | conditions | Ki [nM] |
| --- | --- | --- | --- | --- | --- |
| C#CCN1CCCn2c1nc1c2c(=O)n(C)c(=O)n1C | Adora2a | ligand displacement, radioligand |  | cell membranes | 7400 |
| N#Cc1c(N)nc(SCC(N)=O)c(C#N)c1-c1cccc(O)c1 | Adora2a | ligand displacement, radioligand |  | cell membranes | 751 |
| CC(C)CN1CCCn2c1nc1c2c(=O)n(C)c(=O)n1C | Adora2a | ligand displacement, radioligand |  | cell membranes | 870 |
| CCC(C)[C@H](NC(=O)c1ccc(C(=O)N(C)Cc2ccccc2)cc1)C(=O)O (stereo in doubt) | AGTR2 | ligand displacement in cells, radioligand |  |  | > 100000 |
| CC(C)CC(C)N1CCCn2c1nc1c2c(=O)n(C)c(=O)n1C (centres unmarked) | Adora2a | ligand displacement, radioligand |  | cell membranes | 5370 |
| CCC(C)[C@H](NC(=O)c1cccc(C(=O)N(Cc2ccccc2)Cc2ccccc2)c1)C(=O)O (stereo in doubt) | AGTR2 | ligand displacement in cells, radioligand |  |  | 7500 |
| CCCN1CCCn2c1nc1c2c(=O)n(C)c(=O)n1C | Adora2a | ligand displacement, radioligand |  | cell membranes | 1290 |
| CCC(C)[C@H](NC(=O)c1ccc(C)c(C(=O)N(CC)Cc2ccccc2)c1)C(=O)O (stereo in doubt) | AGTR2 | ligand displacement in cells, radioligand |  |  | 3400 |
| COc1cccc(-c2c(C#N)c(N)nc(SCC(N)=O)c2C#N)c1 | Adora2a | ligand displacement, radioligand |  | cell membranes | 1200 |
| CCN1CCCn2c1nc1c2c(=O)n(C)c(=O)n1C | Adora2a | ligand displacement, radioligand |  | cell membranes | 2650 |
| Cc1cc(C)c2c(c1)[C@@H](N(Cc1cc(C(F)(F)F)cc(C(F)(F)F)c1)c1nnn(C)n1)CCCN2C[C@H]1CC[C@H](C(=O)O)CC1 | Cytochrome P450 2B6 (CYP2B6, Homo sapiens, UniProt P20813) | enzyme activity, inhibitor | human, liver microsomes | pH 7.4 | 6300 |
| Fc1ccc(C2=Nn3c(nnc3-c3cccc(Br)c3)SC2)cc1 | Urease (Canavalia ensiformis, UniProt P07374) | enzyme activity, inhibitor |  |  | 3620 |
| CCc1ccc(C(=O)N[C@H](C(=O)O)C(C)CC)cc1C(=O)N(CC)CC (stereo in doubt) | AGTR2 | ligand displacement in cells, radioligand |  |  | 10000 |
| CCCCn1c(=O)c2[nH]c(C34CC5CC(CC3C5)C4)nc2n(CCCO)c1=O | Adora2a | ligand displacement, radioligand |  | cell membranes | 371 |
| CCCCOC(=O)NS(=O)(=O)c1sc(CC(C)C)cc1-c1ccc(OC(F)(F)F)c(Cn2ccnc2)c1 | AGTR2 | ligand displacement, radioligand |  | cell membranes | 280 |
| Cc1nc2cc(OCCCCN3CCN(c4cccc(Cl)c4Cl)CC3)ccc2s1 | Sodium-dependent serotonin transporter (SLC6A4, Homo sapiens, UniProt P31645) | ligand displacement, radioligand |  |  | 340 |
| CCC(C)[C@H](NC(=O)c1cccc(C(=O)N(CC)Cc2ccccc2)c1)C(=O)O (stereo in doubt) | AGTR2 | ligand displacement in cells, radioligand |  |  | 11000 |
| O=C1c2ccccc2CCCN1CCCCN1CCN(c2ccccn2)CC1 | D(1A) dopamine receptor (DRD1, Homo sapiens, UniProt P21728) | cell-free assay, radioligand |  |  | 1260 |
| CN1CCCn2c1nc1c2c(=O)n(C)c(=O)n1C | Adora2a | ligand displacement, radioligand |  | cell membranes | 4300 |
| CCCC[C@H](NC(=O)[C@H](C)c1c(C)[nH]c2ccc(O)cc12)c1ncc(-c2cc3ccccc3nc2OC)[nH]1 | Prostaglandin E2 receptor EP1 subtype (PTGER1, Homo sapiens, UniProt P34995) | cell-free assay |  |  | 2250 |
| COc1ccc(-c2c(C#N)c(N)nc(SCc3cccc(C)n3)c2C#N)cc1 | Adora2a | ligand displacement, radioligand |  | cell membranes | 48 |
| CCc1ccc(C(=O)N[C@H](C(=O)O)C(C)CC)cc1C(=O)N(CC)Cc1ccccc1 (stereo in doubt) | AGTR2 | ligand displacement in cells, radioligand |  |  | 8300 |
| COc1cccc(-c2c(C#N)c(N)nc(SCc3cccc(C)n3)c2C#N)c1 | Adora2a | ligand displacement, radioligand |  | cell membranes | 48.3 |
| CCCCCCN1CCCn2c1nc1c2c(=O)n(C)c(=O)n1C | Adora2a | ligand displacement, radioligand |  | cell membranes | 820 |
| N#Cc1c(N)nc2sc(C(N)=O)c(N)c2c1-c1ccc2c(c1)OCO2 | Adora2a | ligand displacement, radioligand |  | cell membranes | 1060 |
| CCC(C)[C@H](NC(=O)c1ccc(C)c(C(=O)N(C)Cc2ccccc2)c1)C(=O)O (stereo in doubt) | AGTR2 | ligand displacement in cells, radioligand |  |  | 7600 |
